# Assay outcomes as filed in PubChem.
# Lmaj promast = Leishmania major promastigote growth inhibition; Leishmania major promastigotes, resazurin fluorescence viability; inhibition, % at 10 µM; 9% of 200,000 active; AID 1063; in the data active means inhibition above about 50%;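 further: promastigotes grown with compound for 44 hours at 28 °C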
# PMI act = activators of human phosphomannose isomerase; P34949; 0.005% of 190,000 active; activation factor at 20 µM; AID 1214; purified human PMI, coupled resazurin fluorescence, 20 min; stronger effect = higher value; 1 = vehicle control, 0 substrate-free wells;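 active means activation factor of 2 or more at 20 µM, relative to plate controls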
# Target sequence (P34949 whole entry, looked up): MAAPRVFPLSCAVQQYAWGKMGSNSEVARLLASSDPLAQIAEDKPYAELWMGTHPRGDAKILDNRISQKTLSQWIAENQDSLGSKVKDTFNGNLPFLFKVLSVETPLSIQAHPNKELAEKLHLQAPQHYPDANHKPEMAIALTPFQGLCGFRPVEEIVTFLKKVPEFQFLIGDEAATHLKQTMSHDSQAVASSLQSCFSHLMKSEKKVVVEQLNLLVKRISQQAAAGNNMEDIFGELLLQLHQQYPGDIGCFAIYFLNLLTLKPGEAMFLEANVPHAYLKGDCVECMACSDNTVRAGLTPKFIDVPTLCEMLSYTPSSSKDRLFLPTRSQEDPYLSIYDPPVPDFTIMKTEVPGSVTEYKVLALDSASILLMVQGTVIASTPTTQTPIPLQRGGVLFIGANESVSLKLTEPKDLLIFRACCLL
# HCT116 bCat-KO = beta-catenin-lacking colon tumor cell growth suppression; HCT116 beta-catenin knockout viability, CellTiter-Glo, 60 h; stronger effect = lower value; viability, % at 10 µM; 1.5% of 140,000 active;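 active means viability at or under a set limit, the compound median less 4 SD, cut at about 6% in these data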;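 further: 0% = Hyamine 1622 control at 20 µM and 100% = untreated cell control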
# HCT116 PTEN-null = suppresses growth of cells with PTEN deletion | HCT116 PTEN-null viability, CellTiter-Glo, 60 h; stronger effect = lower value | viability, % at 10 µM | 1.2% of 140,000 active | AID 827;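 active means viability at or below a set limit, 4 SD under the median of all tested compounds, cut at about 3.7% in these data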;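 further: PTEN knockout HCT116 line with beta catenin targeted HCT116 as companion control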
# PMI act satM6P = activators of human phosphomannose isomerase at near-saturating mannose 6-phosphate | coupled PMI enzyme assay, resazurin fluorescence, 20 min; stronger effect = higher value; 1 = untreated enzyme, 0 = substrate-free blank | activation factor at 20 µM | 0.34% of 190,000 active;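 active means activation factor of 2 or more at 20 µM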
#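 Material: human phosphomannose isomerase with PGI, G6PDH, diaphorase coupling enzymes. Quantity: 15 ng/mL PMI. Medium: HEPES pH 7.4 buffer with MgCl2 and Tween-20. Reagent: Near-saturating mannose-6-phosphate, 1.0 mM. Compound: 20 µM single dose. Times: enzyme reaction with compound 20 min at room temperature. Detection: resorufin fluorescence at Ex 544/Em 590 nm.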
# * hit, by the source's call; . = no result shown. An excerpt weighted towards active compounds, which were near 9.6% of everything screened.
SMILES,Lmaj promast,PMI act,HCT116 bCat-KO,HCT116 PTEN-null,PMI act satM6P
COc1ccc(/C=C2\CCc3ccccc3C2=O)cc1Cn1cccn1,86*,0.8,2.9*,2.2*,0.9
Cc1ccc(Sc2ccc(NC(=O)CCl)cc2)c(C)c1,97*,1,25,28,1
Cc1nc(NC(=O)/C=C/c2ccc(C(C)(C)C)cc2)sc1C(=O)N(C)C,61*,0.8,90,83,0.8
O=C(COC(=O)CCc1nc2ccccc2s1)NC(=O)NCc1ccco1,4,1.2,.,.,1.1
Cc1ccc(O)c(C(CC(=O)NC(C)C)c2ccccc2)c1 (configuration not stated),7,1,.,.,1
Cc1ccc(NC(=O)COc2ccc(Br)cc2C)cc1,-6,1,96,95,1
CCCn1c(SCC(=O)Nc2cc(S(=O)(=O)N(C)C)ccc2OC)n[nH]c1=O,-6,1,.,.,1
CC1(C)CC(O)(CNCc2ccc3c(c2)OCO3)CCO1 (configuration not stated),75*,1.1,108,101,1
CCC(=O)N1CCN(c2ccc(NC(=O)c3ccc([N+](=O)[O-])o3)cc2Cl)CC1,101*,1.1,.,.,1
O=C(COc1ccc(-c2ccccc2)cc1)N/N=C/c1cc(O)ccc1Br,70*,0.8,100,89,0.8
COc1ccc(N2C(=O)NC(NC(=O)c3cccnc3)(C(F)(F)F)C2=O)cc1 (configuration not stated),-6,0.9,.,.,0.8
Cc1nn(CC(N)=O)c(=O)c2ccccc12,100*,1,73,81,1
CCOC(=O)/C(=N\Nc1ccccc1[N+](=O)[O-])c1csc(N)n1,52*,1.1,.,.,1
COC(=O)c1c(C)[nH]c(C)c1-c1ccccc1Cl,28,0.9,88,86,0.9
CCOC(=O)Nc1ccc2c(c1)nc(CN1CCCCC1)n2C,0,1,.,.,0.9
O=C(CCCN1C(=O)c2cccc3cccc(c23)C1=O)N1CCN(c2ccc(F)cc2)CC1,58*,0.8,.,.,0.8
O=C(CSc1ncccc1-c1nc2ccccc2[nH]1)N1CCN(c2ccccc2F)CC1,12,0.9,83,85,0.8
N#Cc1ccc(/C=C/C(=O)c2cccnc2)cc1,101*,1.1,.,.,1
O=C(/C=C/c1ccc2c(c1)OCO2)Nc1ccc(Cl)cn1,-1,1,.,.,1.1
Cc1nn(-c2cc(N3CCCCCC3)ccc2[N+](=O)[O-])c(=O)c2ccccc12,47,0.9,95,88,0.9
N#C/C(=C\c1ccc(OCC(N)=O)cc1)c1ccccc1,58*,1,93,92,0.9
Cc1ccc(C(C(=O)NC2CCCCC2)N(Cc2ccco2)C(=O)Cn2cnc3ccccc32)cc1 (configuration not stated),60*,0.9,67,64,0.9
CC(C)(C)/C(Cn1cncn1)=N\OC(=O)Nc1ccc(Cl)cc1,85*,1,105,107,1
O=C(O)C1CC=CCC1C(=O)NCc1ccc2c(c1)OCO2 (configuration not stated),-4,1,99,105,1
CCCCC(=O)NCc1ccc(Cl)cc1,-7,1,103,103,1
SMILES,Lmaj promast,PMI act,HCT116 bCat-KO,HCT116 PTEN-null,PMI act satM6P
C/C(CC(=O)Nc1ccc(OCc2ccccc2)cc1)=N\NC(=O)C(=O)Nc1ccc(C)c(Cl)c1,-7,1,45,28,1
Cc1ccc(/C=N/N(Cc2ccccc2)c2ccccc2)o1,2,1,.,.,0.6
O=[N+]([O-])c1ccc(/C=N/NC(=S)Nc2ccccc2C(F)(F)F)o1,19,0.9,78,68,0.9
N#Cc1ccc(OCC(=O)N/N=C2/CC(c3ccccc3)Oc3ccccc32)cc1 (configuration not stated),53*,1.1,55,61,1.1
OCCN1CCN(c2cc(-c3ccccc3)c3ccccc3n2)CC1,69*,1,67,68,1
Cc1cc(Nc2ccc(Br)c(C)c2)n2nc(C)nc2n1,-2,0.9,78,70,1
CCN(CC)CCCOC(=O)C1(c2ccccc2)CCCC1,99*,1,94,95,1
Cc1ccccc1NC(=S)NCc1ccco1,0,1,83,93,0.9
O=C(NCc1ccc(F)cc1)c1ccc(N2CCc3ccccc32)c([N+](=O)[O-])c1,92*,0.7,23,36,0.8
Clc1ccc(Sc2oc(/C=N/n3cnnc3)cc2Br)cc1,71*,0.8,18,68,0.8
CCN(CC)c1cc(C)c2cc(NC(=O)c3cccs3)ccc2n1,24,1,.,.,0.9
COc1ccccc1C(=O)NC(=S)NNC(=O)c1sc2ccccc2c1Cl,90*,1,11,19,1.1
O=C1c2cccc3cccc(c23)C(=O)N1CC1CCCO1 (configuration not stated),1,1.2,.,.,1.1
CC(C)c1ccccc1NC(=S)N1CCN(Cc2ccc3c(c2)OCO3)CC1,77*,1,.,.,1
CCCNCc1cc(OC)c(OCC(=O)NCCc2ccccc2)cc1Br,55*,0.9,94,92,0.9
Cc1cccc(C2(c3cccc(C)c3)CC2C(=O)NCC2CCCO2)c1 (configuration not stated),-3,1,97,92,1
C#CCOCCOCCOCCNc1nc(N2CCN(C(=O)[C@H]([C@@H](C)CC)n3cc([C@@H](N)Cc4ccc(O)cc4)nn3)CC2)nc(N2CCN(C(=O)[C@H](CCCCN)n3cc([C@@H](N)CO)nn3)CC2)n1,0,1.2,.,.,1.1
COc1ccc(S(=O)(=O)N(C)CC(=O)NCc2cccnc2)cc1,-6,0.9,103,97,1
O=C(CN1C(=O)c2ccccc2S1(=O)=O)NC(Nc1ccccc1F)C(Cl)(Cl)Cl (configuration not stated),-11,1,.,.,1
CCS(=O)(=O)Nc1ccc(C2=NN(S(C)(=O)=O)C(c3cccs3)C2)cc1 (configuration not stated),-6,1,.,.,1
CN=c1scc(C)n1/N=C/c1ccc(O)cc1,0,0.9,101,85,0.9
CN(C)S(=O)(=O)c1cccc(NC(=O)COC(=O)c2cccc(S(=O)(=O)N3CCc4ccccc4C3)c2)c1,-1,1,0.7*,0.2*,1
CCc1cc(OCCCCNCc2ccccc2)ccc1Cl,99*,1.1,23,42,1.1
O=C(CCc1ccccc1)Nc1ccc(S(=O)(=O)N2CCCC2)cc1,0,1,.,.,1
Cc1ccccc1Nc1nc(N)nc(CN(C)Cc2ccccc2Cl)n1,51*,0.9,77,71,0.9
O=C1C2CC(O)CN2C(=O)N1c1ccccc1 (configuration not stated),-3,1,.,.,1
COc1ccc(/C(C)=N/Nc2ccc(F)cc2F)c(O)c1,-5,1.7,.,.,2.5*
CC[n+]1c(/C=C2/C=C(C)CC(C)(C)C2)sc2ccc(OC)cc21,100*,1.3,8,4,1.8
CCCOc1ccc(Cn2cnc3ccccc32)cc1,88*,0.9,43,54,1
